Screening results from PubChem BioAssay.
MrgX1 PAM: allosterically activates human MrgX1 receptor signaling; B-score at 10 µM; Q96LB2; MrgX1-HEK293, Fluo-4 calcium flux, FDSS; active compounds read high; hit rate 0.63% among 310,000; AID 588675;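 active = plate-corrected calcium response at least 3 library SD above typical, normal starting fluorescence, not activating the receptor alone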;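 note: compound read alongside a low EC10 to EC30 dose of BAM8-22 agonist; peak minus trough fluorescence over baseline measured at the second addition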
Target sequence (Q96LB2 whole entry, looked up): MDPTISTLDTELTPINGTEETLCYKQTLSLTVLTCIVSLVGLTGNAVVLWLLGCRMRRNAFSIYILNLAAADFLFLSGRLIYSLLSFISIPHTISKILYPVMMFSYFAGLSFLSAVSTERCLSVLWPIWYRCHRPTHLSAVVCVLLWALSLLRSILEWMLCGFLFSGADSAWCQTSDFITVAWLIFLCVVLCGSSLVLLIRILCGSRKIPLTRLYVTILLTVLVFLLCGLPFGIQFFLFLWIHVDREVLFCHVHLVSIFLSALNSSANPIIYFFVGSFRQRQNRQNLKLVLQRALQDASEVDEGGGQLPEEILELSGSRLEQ
MrgX1 antag: antagonists of human MrgX1 receptor. MRGX1-HEK293 calcium flux, Fluo-4, BAM8-22 antagonism; active compounds read low. AID 588676. B-score at 10 µM. hit rate 1.3% among 310,000. Q96LB2;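 active = calcium-response B-score plate-corrected more than 3 library SD below zero, starting fluorescence within 5 deviations, no agonist response on first addition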;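 note: peak minus trough fluorescence over baseline after final BAM8-22 challenge near maximal dose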
MrgX1 ag: agonists of human MrgX1 receptor | Q96LB2 | B-score at 10 µM | MrgX1-HEK293 cells, Fluo-4 calcium fluorescence, agonist mode; active compounds read high | hit rate 0.44% among 310,000;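 active = calcium response B-score plate-corrected fluorescence ratio at least 3 library SD, with starting fluorescence B-score inside 5 SD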
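Material: MrgX1-expressing HEK293 cells; input: 15,000 cells per well; doses: test compound given as first of three sequential additions; schedule: overnight plating before 1 h dye loading; technique: Fluo-4 NW calcium-flux fluorescence, kinetic read; evaluation: baseline-normalised fluorescence change ratio, B-scored; control set: plate-wise positive and negative controls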
RGS4 pot: RGS4 potentiation or activation | B-score at 10 µM | AID 463111 | HEK293 M3R/inducible RGS4, carbachol calcium flux Fluo4; active compounds read low | hit rate 0.92% among 310,000;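 active = B-score of the integrated calcium signal more than 4 SD below the library mean, with starting fluorescence not abnormally high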;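 note: negative B-score means reduced calcium response which marks RGS4 activation or potentiation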
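Also added: carbachol at ECmax as muscarinic agonist stimulus; Assay system: HEK293 cells with stable M3R and inducible RGS4; Timing: overnight RGS4 induction, 30 min dye load 37 °C, 20 min compound RT; Measured by: Fluo4-AM (2 µM) calcium-flux fluorescence, kinetic read.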
RGS4 block: inhibitors of human RGS4. AID 463165. B-score at 10 µM. hit rate 0.45% among 310,000. HEK293 M3R/RGS4 inducible, Fluo-4 calcium flux; active compounds read high; triggered by carbachol at its EC20;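 active = B-score, a plate-corrected calcium signal, over three deviations above library mean, with baseline fluorescence within five deviations of library mean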;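 note: RGS4 expression induced by doxycycline in cells with stable M3 receptor; B-score is computed from the integrated fluorescence ratio over baseline after carbachol; higher B-score means a larger calcium signal and so more RGS4 inhibition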
Target sequence (P49798 whole entry, looked up): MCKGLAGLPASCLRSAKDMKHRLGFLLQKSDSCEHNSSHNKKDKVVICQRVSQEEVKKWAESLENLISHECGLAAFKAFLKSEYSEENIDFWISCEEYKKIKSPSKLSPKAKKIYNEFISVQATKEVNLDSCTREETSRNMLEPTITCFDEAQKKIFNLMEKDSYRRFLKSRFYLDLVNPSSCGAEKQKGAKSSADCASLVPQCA
MrgX1 ant reconf: reconfirmed antagonist of human MrgX1 receptor signaling; shares compounds with MrgX1 antag; remaining BAM8-22 calcium response % of control (active compounds read low), % at 10 µM; AID 602420; hit rate 19% among 2,300; MrgX1-HEK293, BAM8-22 calcium flux, Fluo-4; active compounds read low;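 active = remaining agonist calcium response no higher than 100% minus 3 SD of agonist-only control wells, with starting fluorescence near control levels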;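 note: agonist BAM8-22 given at a near maximal EC90 to ECmax level; peak minus minimum fluorescence divided by baseline after agonist addition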
HEK293 Ca flux: counter-screen for MrgX1 antagonists: effect in parental HEK293 cells. fluorescence ratio F(max-min)/F0 at 10 µM. hit rate 2% among 4,000. shares compounds with MrgX1 antag. Fluo-4 calcium fluorescence, FDSS;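 active = duplicate-averaged calcium fluorescence ratio at least three times the standard deviation of buffer wells, a nonspecific response in parental cells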
HEK293 Ca counter: activity in parental HEK293 cells without MrgX1; hit rate 0.4% among 4,000; fluorescence ratio F(max-min)/F0 at 10 µM; shares compounds with MrgX1 antag; parental HEK293 calcium flux, Fluo-4 fluorescence ratio; active compounds read high;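 active = calcium fluorescence ratio, averaged over duplicates, at least 3 SD of the buffer-well ratio, meaning a nonspecific response in receptor-free cells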;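 note: untransfected parental HEK293 lacking MrgX1 used as counterscreen for MrgX1 allosteric activators; fluorescence change taken during the second addition on a kinetic imager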
HEK293 Ca cntr2: activity in parental HEK293 cells lacking MrgX1 receptor | shares compounds with MrgX1 antag | AID 624115 | Fluo-4 calcium fluorescence (FDSS); active compounds read high | fluorescence ratio F(max-min)/F0 at 10 µM | hit rate 8.7% among 4,000;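 active = calcium fluorescence ratio at least three times the spread of buffer wells, meaning a non-specific response in parental cells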
Hits are given with their value; 0 = inactive; - = no result given. An excerpt weighted towards active compounds, which were near 3.5% of everything screened.

SMILES	MrgX1 PAM	MrgX1 antag	MrgX1 ag	RGS4 pot	RGS4 block	MrgX1 ant reconf	HEK293 Ca flux	HEK293 Ca counter	HEK293 Ca cntr2
CCC(NC(=O)COc1cc2c(c3oc(=O)c(C)c(C)c13)CCC(C)(C)O2)C(=O)O (configuration not stated)	0	0	0	0	0	-	-	-	-
Cc1ccc(Cn2nnc(C(=O)Nc3cc(C)ccc3C)c2N)cc1	0	-4.6	0	0	0	0	0	0	0
CCC(C)(C)n1nnnc1C(c1ccc(C)cc1)N1CCN(Cc2ccc3c(c2)OCO3)CC1 (configuration not stated)	0	-6.2	0	0	0	0	0	0	0
CCc1c(C)nc(SCC(N)=O)c(C#N)c1C	0	-5.7	0	0	0	0	0	0	0
O=C(NCCCN1CCOCC1)C(=O)N/N=C/c1ccc2c(c1)OCO2	0	0	0	0	0	-	-	-	-
NC(=O)c1ccsc1NC(=O)COC(=O)Cc1cccc2ccccc12	0	-6.8	0	0	0	42%	0	0	0
O=C(NN1C(=O)C2C3C=CC(C3)C2C1=O)c1ccccc1 (configuration not stated)	0	0	0	0	0	-	-	-	-
O=C(CSc1ccc(-c2ccc(Cl)cc2)nn1)N1CCCc2ccccc21	0	0	0	0	0	-	-	-	-
CCn1c(=O)[nH]c(=O)c2c(N)c(C(=O)c3cc(F)ccc3F)sc21	0	0	0	0	0	-	-	-	-
O=C(Cc1ccc2c(c1)OCCO2)c1c(O)cc(O)cc1O	0	-5.2	0	0	0	71%	0	0	0
CCOc1cc(C(=O)NC(C)CCc2ccccc2)cc(OCC)c1OCC (configuration not stated)	0	0	0	0	0	-	-	-	-
O=C1N=C(N2CCOCC2)S/C1=C/c1ccc(-c2ccccc2Cl)o1	0	0	0	0	0	-	-	-	-
COc1cccc2c1Oc1cc([N+](=O)[O-])cc(N(C)C(C)=O)c1C=C2	0	0	0	0	0	-	-	-	-
CCCNC(=O)C(NS(=O)(=O)c1cccc2nsnc12)c1ccccc1 (configuration not stated)	0	-6.9	0	0	0	0	0	0	0
COc1ccc(C(=O)c2cn[nH]c2-c2cc(C)ccc2O)cc1	0	-4.5	0	0	0	0	0	0	0
CC(=O)Nc1ccc(NC(=O)C2CCCCN2S(=O)(=O)c2ccc(C(C)(C)C)cc2)cc1 (configuration not stated)	0	0	0	0	0	-	-	-	-
Cc1ccc(S(=O)(=O)N2CCN(CC(O)c3ccccc3)CC2)cc1C (configuration not stated)	0	-5	0	0	0	0	0	0	0
CCOC(=O)c1sc2nc(NC(=O)C(C)(C)C)sc2c1C	0	-5.1	0	0	0	79%	0	0	0
CCN=C(NCC)SC1CC(=O)N(c2ccccc2)C1=O (configuration not stated)	0	-8.2	0	0	0	0	0	0	0
O=C(NCc1cccnc1)C1CC(=O)N(CCc2ccccc2)C1 (configuration not stated)	0	0	0	0	0	-	-	-	-
CCOC(=O)c1cnn(-c2ccccc2)c1N	0	-4.7	0	0	0	0	0	0	0
CCOc1cc(S(=O)(=O)N(Cc2ccccc2)Cc2ccccc2)c(OCC)cc1-n1cnnn1	-	-	-	0	0	-	-	-	-
CCC(Sc1nc2ncccc2[nH]1)C(=O)NCCc1ccccc1 (configuration not stated)	0	-8.7	0	0	0	0	0	0	0
COCCCNC(=O)CN(c1cc([N+](=O)[O-])ccc1OC)S(C)(=O)=O	0	0	0	0	0	-	-	-	-
O=C(Nc1ccc(Cl)cc1)Nc1cc([N+](=O)[O-])ccc1F	0	0	0	0	0	-	-	-	-
SMILES	MrgX1 PAM	MrgX1 antag	MrgX1 ag	RGS4 pot	RGS4 block	MrgX1 ant reconf	HEK293 Ca flux	HEK293 Ca counter	HEK293 Ca cntr2
Nc1nonc1-c1nc2ccccc2n1CC(=O)NC1CCCC1	0	0	0	0	0	-	-	-	-
O=C(O)c1ccccc1NSc1ccccc1[N+](=O)[O-]	0	0	0	0	0	-	-	-	-
CCn1c(C(C)NS(=O)(=O)c2ccc(Cl)cc2)n[nH]c1=S (configuration not stated)	0	-6.5	0	0	0	0	0	0	0
CN1CCN(c2ccc(-c3ccnn3C(=O)Nc3ccccc3)cc2)CC1	0	-10	0	0	0	0	0	0	0
CS(=O)Cc1cc(Sc2ccccc2)nc(-c2ccncc2)n1 (configuration not stated)	0	0	0	0	0	-	-	-	-
COc1ccc2c3c(c(=O)oc2c1OCC(N)=O)CCCC3	0	0	0	0	0	-	-	-	-
CC(=O)c1ccc(NC(=O)C(C)NCc2ccccc2Cl)cc1 (configuration not stated)	0	-6.23	0	0	0	0	0	0	0
C/C(=N/NC(=O)c1ccoc1C)C12CC3CC(CC(C3)C1)C2	0	0	0	0	0	-	-	-	-
Cc1ccc(-c2ccc(SCC(=O)Nc3cc(C)on3)nn2)cc1	0	0	0	0	0	-	-	-	-
Cc1ccc(S(=O)(=O)NCCC(=O)NCc2ccco2)cc1	0	-4.6	0	0	0	0	0	0	0
Oc1c(/C=N/c2ccccn2)sc2ccccc12	0	-6.7	0	0	0	69%	0	0	0
NC(=O)C1CCN(C(=O)c2ccc3c(=O)n(Cc4ccco4)c(SCc4ccc([N+](=O)[O-])cc4)nc3c2)CC1	0	0	0	0	0	-	-	-	-
Cc1onc(-c2ccccc2Cl)c1C(=O)N1CCN(C)CC1	0	0	0	0	0	-	-	-	-
CCOC(=O)COc1nc(-c2ccc(C)cc2)cc(-c2ccco2)c1C#N	0	0	0	0	0	-	-	-	-
CCSc1nc2cc(OC)c(OC)cc2c(=O)n1CC	0	-4.8	0	0	0	0	0	0	0
CCOC(=O)N1CCC(NC(=O)CS(=O)(=O)Cc2nc(-c3ccccc3C)oc2C)CC1	0	-5.3	0	0	0	0	0	0	0
Cn1cnnc1SCC(=O)Nc1ccc(OC(F)F)cc1	0	-4.9	0	0	0	84%	0	0	0
Cc1ccc(SCC(=O)N2c3ccccc3Sc3ccccc32)cc1	0	0	0	0	0	-	-	-	-
